# Experimental data: ChEMBL document CHEMBL4823260, “From High-Throughput Screening to Target Validation: Benzo[d]isothiazoles as Potent and Selective Agonists of Human Transient Receptor Potential Cation Channel Subfamily M Member 5 Possessing In Vivo Gastrointestinal Prokinetic Activity in Rodents” (J Med Chem, 2021)
# What was measured:
# Mus musculus [1] = test: Gastroprokinetic activity in CD-1 mouse assessed as stimulation of gastrointestinal motility by measuring total fecal weight at 10 mg/kg, po measured after 6 hrs (reference value: 0.43 +/-0.05 g)
# Mus musculus [2] = test: Gastroprokinetic activity in CD-1 mouse assessed as stimulation of gastrointestinal motility by measuring total fecal weight at 10 mg/kg, po measured after 1 hrs (reference value: 0.08 +/-0.02 g); assay type: functional
# [3] = Intrinsic clearance in human liver microsomes assessed per mg protein incubated up to 30 mins in presence of NADPH by LC-MS/MS analysis; assay type: ADME, Microsome
# Mus musculus [4] = test: Gastroprokinetic activity in CD-1 mouse assessed as stimulation of gastrointestinal motility by measuring total fecal weight at 100 mg/kg, po measured after 6 hrs (reference value: 0.43 +/-0.05 g)
# [5] = Intrinsic clearance in mouse liver microsomes assessed per mg protein incubated up to 30 mins in presence of NADPH by LC-MS/MS analysis; assay type: ADME, Microsome
# Mus musculus [6] = test: Gastroprokinetic activity in CD-1 mouse assessed as stimulation of gastrointestinal motility by measuring total fecal weight at 100 mg/kg, po measured after 1 hrs (reference value: 0.08 +/-0.02 g); assay type: functional
# Mus musculus [7] = test: Gastroprokinetic activity in CD-1 mouse assessed as stimulation of gastrointestinal motility by measuring fecal number at 1 mg/kg, po measured after 2 hrs (reference value: 5.3 +/-0.7); assay type: functional
# [8] = Protein binding in mouse plasma assessed as unbound fraction measured after 5 hrs by equilibrium dialysis based HPLC/UPLC-MS/MS analysis; assay type: ADME, cell-free
# [9] = biological target: T1, Transient receptor potential cation channel subfamily M member 5 (Mus musculus, UniProt Q9JJH7); test: Agonist activity at mouse TRPM5 expressed in CHO-K1 cells maintained at 80 mV final holding potential by syncroPatch assay; assay type: cell-based
# T1 sequence (Q9JJH7 whole entry): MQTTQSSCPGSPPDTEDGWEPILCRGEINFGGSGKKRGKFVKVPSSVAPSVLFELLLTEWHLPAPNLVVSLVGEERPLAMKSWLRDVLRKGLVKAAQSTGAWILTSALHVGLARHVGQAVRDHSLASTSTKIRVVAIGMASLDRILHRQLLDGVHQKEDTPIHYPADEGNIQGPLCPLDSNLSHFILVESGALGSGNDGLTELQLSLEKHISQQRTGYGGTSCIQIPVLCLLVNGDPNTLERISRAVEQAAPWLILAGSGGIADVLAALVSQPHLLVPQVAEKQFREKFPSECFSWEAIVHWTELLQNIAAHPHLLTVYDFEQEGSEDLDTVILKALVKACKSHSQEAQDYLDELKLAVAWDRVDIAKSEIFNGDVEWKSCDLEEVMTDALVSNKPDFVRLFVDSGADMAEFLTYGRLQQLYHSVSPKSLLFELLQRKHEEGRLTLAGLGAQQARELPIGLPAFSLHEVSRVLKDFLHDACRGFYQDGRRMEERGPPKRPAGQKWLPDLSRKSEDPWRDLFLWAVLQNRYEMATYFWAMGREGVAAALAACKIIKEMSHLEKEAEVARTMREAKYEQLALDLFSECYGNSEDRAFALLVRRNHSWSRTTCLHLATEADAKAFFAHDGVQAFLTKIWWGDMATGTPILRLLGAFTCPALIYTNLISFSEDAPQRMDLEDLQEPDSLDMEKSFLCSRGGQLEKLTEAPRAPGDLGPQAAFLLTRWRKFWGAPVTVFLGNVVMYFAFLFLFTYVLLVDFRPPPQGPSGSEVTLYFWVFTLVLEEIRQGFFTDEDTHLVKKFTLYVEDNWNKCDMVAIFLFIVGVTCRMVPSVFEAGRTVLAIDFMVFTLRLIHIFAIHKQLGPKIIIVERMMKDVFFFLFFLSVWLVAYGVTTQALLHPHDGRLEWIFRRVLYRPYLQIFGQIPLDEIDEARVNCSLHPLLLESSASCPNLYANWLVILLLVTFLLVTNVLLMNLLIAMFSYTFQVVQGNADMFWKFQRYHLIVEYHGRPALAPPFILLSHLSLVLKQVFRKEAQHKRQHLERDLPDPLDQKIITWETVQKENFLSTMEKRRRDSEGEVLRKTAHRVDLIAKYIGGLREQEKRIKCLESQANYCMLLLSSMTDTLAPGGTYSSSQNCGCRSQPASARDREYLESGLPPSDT
# How it was run: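 SyncroPatch 384 whole-cell recording at rt on CHO-K1 cells stably expressing human or mouse TRPM5. Intracellular solution had 2 mM Na-ATP and 5 μM free Ca2+. Cumulative doses 0.03–31.6 μM in 0.5% DMSO, 150 s each after 180 s vehicle. Current measured at the end of the +80 mV step, normalized to vehicle; pEC50 is the mean of ≥2 independent experiments.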
# [10] = biological target: Transient receptor potential cation channel subfamily V member 1 (Homo sapiens, UniProt Q8NER1); test: Agonist activity at human TRPV1 expressed in CHO cells assessed as increase in capsaicin-induced intracellular calcium level measured after 1 hr by FLIPR assay; assay type: cell-based
# How it was run: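 CHO cells stably expressing hTRPV1, plated at 10,000/well 24 h before the assay. Loaded with calcium-6 dye plus 2.5 mM probenecid for 1 h at 37 °C and 1 h at rt. FLIPR dual-addition protocol; agonist potency derived as pEC50.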
# [11] = Drug concentration in C57BL6 mouse plasma at 100 mg/kg, po administered as single dose measured after 6 hrs by LC-MS/MS analysis; assay type: ADME, organism-based
# How it was run: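 Single oral dose of 1, 3 or 100 mg/kg in mouse. Plasma (ng/mL) and colon and ileum (ng/g) exposure sampled at 6, 24 and 48 h, and at 72 h for the top dose; mean values reported.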
# [12] = Efflux ratio of apparent permeability across basolateral to apical over apical to basolateral membrane in human Caco-2 cells incubated for 30 mins by LC-MS/MS analysis; assay type: ADME, cell-based
# Mus musculus [13] = test: Gastroprokinetic activity in CD-1 mouse assessed as stimulation of gastrointestinal motility by measuring fecal number at 100 mg/kg, po measured after 6 hrs (reference value: 20.1 +/-1.4); assay type: functional
# [14] = Solubility of the compound in phospahte-buffered saline buffer at pH 7.4 incubated for 2 hrs by HPLC/UV analysis; assay type: physicochemical; conditions: phosphate-buffered saline
# [15] = biological target: Transient receptor potential cation channel subfamily M member 4 (Homo sapiens, UniProt Q8TD43); test: Agonist activity at human TRPM4 expressed in CHO cells assessed as change in membrane potential by FLIPR assay
# [16] = Effect on locomotor activity in CD-1 mouse at 1 to 100 mg/kg, po measured up to 6 hrs; assay type: organism-based; conditions: in vivo, dose 1-100 mg/kg
# [17] = Clast in CD-1 mouse at 1 mg/kg, iv measured up to 24 hrs; assay type: ADME, organism-based; conditions: in vivo, read-out: Clast
# [18] = AUClast in CD-1 mouse at 10 mg/kg, po measured up to 24 hrs; assay type: ADME, organism-based; set-up: route oral, dose 10 mg/kg, time <=24; conditions: in vivo
# Chain of Transient receptor potential cation channel subfamily M member 4 (Q8TD43 whole entry): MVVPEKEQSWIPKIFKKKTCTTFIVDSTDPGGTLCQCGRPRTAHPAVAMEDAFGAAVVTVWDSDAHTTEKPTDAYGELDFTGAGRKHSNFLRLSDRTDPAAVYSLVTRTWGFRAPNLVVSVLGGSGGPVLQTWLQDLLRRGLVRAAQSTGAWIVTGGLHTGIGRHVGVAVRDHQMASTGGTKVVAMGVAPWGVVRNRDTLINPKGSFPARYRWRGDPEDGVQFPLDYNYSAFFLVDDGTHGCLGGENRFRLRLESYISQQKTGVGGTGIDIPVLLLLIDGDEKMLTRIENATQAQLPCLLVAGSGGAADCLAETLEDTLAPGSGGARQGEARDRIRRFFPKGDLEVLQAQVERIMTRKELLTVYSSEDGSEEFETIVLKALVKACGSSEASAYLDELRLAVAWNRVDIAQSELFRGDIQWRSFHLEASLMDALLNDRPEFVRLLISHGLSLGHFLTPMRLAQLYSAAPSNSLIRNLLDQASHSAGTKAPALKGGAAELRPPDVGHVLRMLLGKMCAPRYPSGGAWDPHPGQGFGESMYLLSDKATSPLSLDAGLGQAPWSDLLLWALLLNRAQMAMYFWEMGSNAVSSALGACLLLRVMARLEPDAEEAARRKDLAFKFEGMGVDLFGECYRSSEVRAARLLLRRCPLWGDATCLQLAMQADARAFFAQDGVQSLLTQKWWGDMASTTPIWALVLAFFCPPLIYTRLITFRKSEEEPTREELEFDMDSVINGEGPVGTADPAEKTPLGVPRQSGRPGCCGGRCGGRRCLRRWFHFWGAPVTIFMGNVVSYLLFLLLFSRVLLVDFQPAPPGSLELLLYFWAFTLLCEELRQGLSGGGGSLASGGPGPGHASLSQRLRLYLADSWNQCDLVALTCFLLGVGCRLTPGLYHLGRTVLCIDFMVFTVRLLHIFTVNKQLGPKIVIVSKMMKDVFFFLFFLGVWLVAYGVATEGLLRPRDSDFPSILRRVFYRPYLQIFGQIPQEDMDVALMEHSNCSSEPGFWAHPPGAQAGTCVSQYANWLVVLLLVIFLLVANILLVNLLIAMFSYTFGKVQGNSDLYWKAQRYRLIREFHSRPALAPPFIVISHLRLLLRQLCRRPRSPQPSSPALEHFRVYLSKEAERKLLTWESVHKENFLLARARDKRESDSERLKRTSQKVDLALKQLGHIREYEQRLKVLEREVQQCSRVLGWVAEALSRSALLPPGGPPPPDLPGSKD
# Chain of Transient receptor potential cation channel subfamily V member 1 (Q8NER1 whole entry): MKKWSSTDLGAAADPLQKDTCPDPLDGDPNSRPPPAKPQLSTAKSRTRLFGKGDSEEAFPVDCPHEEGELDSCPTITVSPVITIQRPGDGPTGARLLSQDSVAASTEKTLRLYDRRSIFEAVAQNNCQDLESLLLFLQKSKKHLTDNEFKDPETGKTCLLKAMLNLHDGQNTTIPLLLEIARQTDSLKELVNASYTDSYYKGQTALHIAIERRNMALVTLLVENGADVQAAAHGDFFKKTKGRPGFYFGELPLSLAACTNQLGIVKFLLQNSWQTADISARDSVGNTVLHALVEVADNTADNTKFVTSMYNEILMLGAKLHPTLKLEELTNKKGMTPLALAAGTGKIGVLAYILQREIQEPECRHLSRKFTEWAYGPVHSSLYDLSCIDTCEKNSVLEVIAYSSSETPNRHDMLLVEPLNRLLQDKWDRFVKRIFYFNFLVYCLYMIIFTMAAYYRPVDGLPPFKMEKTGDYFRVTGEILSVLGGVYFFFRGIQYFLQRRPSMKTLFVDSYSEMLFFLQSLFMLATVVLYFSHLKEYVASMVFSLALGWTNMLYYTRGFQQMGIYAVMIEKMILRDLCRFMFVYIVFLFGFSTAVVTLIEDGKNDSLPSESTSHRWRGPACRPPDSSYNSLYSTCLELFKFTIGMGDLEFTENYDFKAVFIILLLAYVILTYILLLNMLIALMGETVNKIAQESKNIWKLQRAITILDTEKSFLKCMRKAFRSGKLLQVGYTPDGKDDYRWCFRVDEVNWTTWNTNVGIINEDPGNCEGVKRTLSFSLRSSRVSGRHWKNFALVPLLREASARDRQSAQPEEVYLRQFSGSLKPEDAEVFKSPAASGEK
microsomal CLint [3],microsomal CLint [5],fraction unbound at 5 h [8],EC50 [9],EC50 [10],concentration at 6 h [11],efflux ratio at 0.5 h [12],solubility at 2 h [14],concentration at 24 h [17],AUC(0-t) at 24 h [18],SMILES,Activity (Mus musculus [1]),Activity (Mus musculus [2]),Activity (Mus musculus [4]),Activity (Mus musculus [6]),Activity (Mus musculus [7]),Activity (Mus musculus [13]),EC50 [15],Activity [16]
172 µL/min/mg,520 µL/min/mg,< 0.01,0.0158 µM,> 15.8 µM,22.6 ng/mL,1.6,30 µM,–,–,Clc1cnc(CNc2cc3sncc3cc2Cl)s1,0.39 g,0.08 g,0.49 g,0.12 g,7.5,16.3,3.16 µM,Non-Toxic
146 µL/min/mg,164 µL/min/mg,< 0.01,0.0437 µM,> 15.8 µM,–,1.08,511 µM,2.99 ng/mL,94.3 ng·h/mL,Clc1cnc(CNc2ccc3cnsc3c2)s1,–,–,–,–,–,–,> 63.1 µM,–
193 µL/min/mg,462 µL/min/mg,–,0.0851 µM,> 15.8 µM,–,0.97,50 µM,–,–,Clc1cnc(CNc2ccc3sncc3c2)s1,–,–,–,–,–,–,> 63.1 µM,–
